{"source": "ChEMBL document CHEMBL3877241", "about": "(J Med Chem, 2016)", "key": {"[1]": {"biological_target": "Tyrosine-protein kinase JAK3 (Homo sapiens, UniProt P52333)", "experiment": "Inhibition of human JAK3 JH1 catalytic domain (I781 to S1124 residues) expressed in mammalian expression system by KINOMEScan assay"}, "[2]": {"experiment": "Antiproliferative activity against human NKYS cells after 48 hrs by CellTiter-Glo assay", "type": "functional, cell-based"}, "[3]": {"experiment": "Antiproliferative activity against mouse TAMH cells after 24 hrs by CellTiter-Glo assay", "type": "ADME, cell-based"}, "cells": {"experiment": "cells", "type": "functional, cell-based", "conditions": "Homo sapiens, HEL 92.1.7, 36 h"}, "[4]": {"experiment": "Antiproliferative activity against human HCT116 cells after 72 hrs by MTT assay", "type": "functional, cell-based", "conditions": "HCT-116, 72 h", "in_short": "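MTT viability after 72 h exposure. Cells seeded at 2500/well and left 24 h before compound addition; DMSO at 0.5% v/v final. MTT added in FBS-free medium for 3 h at 37 °C, formazan dissolved in DMSO, absorbance read at 570 nm. IC50 from a sigmoidal fit of % viability vs log concentration; triplicates on separate occasions using two different stock solutions.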"}, "[5]": {"biological_target": "Non-receptor tyrosine-protein kinase TYK2 (Homo sapiens, UniProt P29597)", "sequence (P29597 whole entry)": "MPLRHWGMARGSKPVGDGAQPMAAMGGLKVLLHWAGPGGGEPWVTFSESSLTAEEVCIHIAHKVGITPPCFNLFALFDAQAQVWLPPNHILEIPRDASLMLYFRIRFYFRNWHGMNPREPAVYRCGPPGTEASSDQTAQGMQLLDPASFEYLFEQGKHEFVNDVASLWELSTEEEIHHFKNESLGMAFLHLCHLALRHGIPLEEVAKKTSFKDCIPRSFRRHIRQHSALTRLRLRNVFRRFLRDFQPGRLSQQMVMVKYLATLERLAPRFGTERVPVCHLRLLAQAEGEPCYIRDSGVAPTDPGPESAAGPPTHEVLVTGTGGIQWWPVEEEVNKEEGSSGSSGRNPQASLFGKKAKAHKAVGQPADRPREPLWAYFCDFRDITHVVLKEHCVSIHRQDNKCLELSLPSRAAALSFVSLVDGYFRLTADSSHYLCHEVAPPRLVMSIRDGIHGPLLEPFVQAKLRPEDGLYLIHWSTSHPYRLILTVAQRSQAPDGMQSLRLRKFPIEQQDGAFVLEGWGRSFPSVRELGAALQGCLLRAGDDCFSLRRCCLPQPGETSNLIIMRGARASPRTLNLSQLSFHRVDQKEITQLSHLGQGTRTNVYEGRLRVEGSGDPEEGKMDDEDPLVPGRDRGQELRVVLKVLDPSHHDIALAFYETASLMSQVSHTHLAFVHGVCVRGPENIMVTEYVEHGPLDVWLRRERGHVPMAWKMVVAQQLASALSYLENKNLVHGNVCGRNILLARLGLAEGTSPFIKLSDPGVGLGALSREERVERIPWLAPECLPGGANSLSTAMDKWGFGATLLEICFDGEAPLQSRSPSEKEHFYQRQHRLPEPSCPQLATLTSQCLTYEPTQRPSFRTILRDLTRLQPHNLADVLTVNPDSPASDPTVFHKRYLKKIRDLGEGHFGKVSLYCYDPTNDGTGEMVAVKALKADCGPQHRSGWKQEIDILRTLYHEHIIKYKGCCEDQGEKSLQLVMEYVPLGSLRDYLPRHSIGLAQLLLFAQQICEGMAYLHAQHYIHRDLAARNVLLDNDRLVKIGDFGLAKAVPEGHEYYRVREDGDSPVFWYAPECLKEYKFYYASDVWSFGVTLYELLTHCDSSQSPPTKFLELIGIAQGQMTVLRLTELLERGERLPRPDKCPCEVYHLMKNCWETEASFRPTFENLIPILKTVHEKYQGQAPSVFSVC", "experiment": "Inhibition of TYK2 (unknown origin) at 0.1 uM preincubated for 20 mins followed by [33P]ATP addition measured after 120 mins by Hotspot assay relative to control", "in_short": "(§1)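 Radiometric HotSpot kinase assay. Buffer: 20 mM HEPES pH 7.5, 10 mM MgCl2, 1 mM EGTA, 0.02% Brij35, 0.02 mg/mL BSA, 0.1 mM Na3VO4, 2 mM DTT, 1% DMSO. Compound added about 20 min before ATP/[33P]ATP (10 μM final). Reactions run 120 min at 25 °C, spotted on P81 filters and washed in phosphoric acid. Activity expressed relative to DMSO after background subtraction. Single-concentration panel at 100 nM in duplicate.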"}, "[6]": {"biological_target": "Tyrosine-protein kinase JAK1 (Homo sapiens) (UniProt P23458)", "experiment": "Inhibition of JAK1 (unknown origin) at 0.1 uM preincubated for 20 mins followed by [33P]ATP addition measured after 120 mins by Hotspot assay relative to control", "in_short": "as §1"}, "[7]": {"experiment": "Antiproliferative activity against human HL60 cells", "type": "functional, cell-based", "conditions": "HL-60"}, "[8]": {"biological_target": "Mast/stem cell growth factor receptor Kit (Homo sapiens, UniProt P10721)", "experiment": "Inhibition of human KIT (I571 to D952 residues) expressed in bacterial expression system assessed as residual activity at 100 nM by KINOMEScan assay relative to control", "in_short": "(§2)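 Done by DiscoveRx as an ATP-site binding panel covering 97 kinases across the kinome. It measures binding rather than inhibition of phosphate transfer. The compound was tested at 100 nM, and the result is expressed as percent of control binding.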"}, "MOLM-14 [9]": {"test_system": "MOLM-14", "experiment": "Induction of apoptosis in human MOLM14 cells assessed as necrotic cells at 3 uM after 48 hrs by Annexin-V FITC/propidium iodide staining based flow cytometry (reference value: 0.1%)", "type": "functional", "in_short": "(§3)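 MOLM-14 cells treated 48 h at the stated concentrations; doxorubicin as positive control. Stained with Annexin V-FITC and propidium iodide and analysed by flow cytometry (at least 10,000 events). Gated quadrants: Annexin V−/PI− viable, Annexin V+/PI− early apoptotic, Annexin V+/PI+ late apoptotic.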"}, "[10]": {"biological_target": "Mitogen-activated protein kinase 8 (Homo sapiens, UniProt P45983)", "experiment": "Inhibition of full length human MAPK8 (M1 to Q384 residues) expressed in mammalian expression system by KINOMEScan assay"}, "[11]": {"biological_target": "Histone deacetylase 4 (Homo sapiens) (UniProt P56524)", "sequence (P56524 whole entry, the tested form may be a part)": "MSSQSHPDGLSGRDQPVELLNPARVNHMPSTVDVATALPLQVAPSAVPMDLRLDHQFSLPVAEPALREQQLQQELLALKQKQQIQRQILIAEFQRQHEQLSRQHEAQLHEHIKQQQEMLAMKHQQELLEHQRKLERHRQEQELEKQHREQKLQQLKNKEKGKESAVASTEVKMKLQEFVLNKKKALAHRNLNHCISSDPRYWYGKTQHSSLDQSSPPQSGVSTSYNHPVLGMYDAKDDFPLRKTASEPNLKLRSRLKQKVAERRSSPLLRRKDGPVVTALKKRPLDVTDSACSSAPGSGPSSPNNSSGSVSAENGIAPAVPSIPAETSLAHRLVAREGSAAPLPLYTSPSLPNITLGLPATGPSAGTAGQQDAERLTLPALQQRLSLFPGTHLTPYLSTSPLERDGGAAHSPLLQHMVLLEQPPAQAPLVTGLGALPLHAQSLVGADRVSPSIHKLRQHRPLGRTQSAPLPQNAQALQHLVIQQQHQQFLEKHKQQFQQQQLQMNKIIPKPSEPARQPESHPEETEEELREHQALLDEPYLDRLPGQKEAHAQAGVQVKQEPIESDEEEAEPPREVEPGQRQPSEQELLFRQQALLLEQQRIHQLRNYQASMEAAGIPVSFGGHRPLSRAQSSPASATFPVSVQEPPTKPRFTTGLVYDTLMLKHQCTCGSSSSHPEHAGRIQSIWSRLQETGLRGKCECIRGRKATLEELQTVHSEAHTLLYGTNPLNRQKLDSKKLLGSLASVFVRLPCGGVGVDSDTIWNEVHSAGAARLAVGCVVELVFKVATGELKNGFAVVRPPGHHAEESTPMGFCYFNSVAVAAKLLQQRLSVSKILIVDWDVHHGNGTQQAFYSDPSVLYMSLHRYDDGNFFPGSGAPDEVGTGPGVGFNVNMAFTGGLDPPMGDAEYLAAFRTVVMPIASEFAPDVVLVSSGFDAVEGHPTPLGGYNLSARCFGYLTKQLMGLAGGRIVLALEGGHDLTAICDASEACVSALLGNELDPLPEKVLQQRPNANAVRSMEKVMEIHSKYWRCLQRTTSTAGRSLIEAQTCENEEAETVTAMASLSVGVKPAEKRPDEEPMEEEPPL", "experiment": "Inhibition of human recombinant N-terminal GST-tagged C-terminal His-tagged HDAC4 (627 to 1084 residues) expressed in insect cells at 10 uM preincubated with enzyme followed by acetyl-Lys(trifluoroacetyl)-AMC substrate addition measured after 2 hrs by fluorescence assay relative to control", "in_short": "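HDAC enzyme in 50 mM Tris-HCl pH 8.0, 137 mM NaCl, 2.7 mM KCl, 1 mM MgCl2 was pre-incubated with compound dosed from DMSO. The reaction was started with the class IIa substrate acetyl-Lys(trifluoroacetyl)-AMC and run 2 h at 30 °C. Developer with trichostatin A stopped it, and fluorescence (Ex/Em 360/460 nm) was read at plateau. Single test concentration 10 µM.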"}, "MOLM-14 [12]": {"test_system": "MOLM-14", "experiment": "Induction of apoptosis in human MOLM14 cells assessed as live cells at 0.75 uM after 48 hrs by Annexin-V FITC/propidium iodide staining based flow cytometry (reference value: 94 to 94.1%)", "type": "functional", "in_short": "as §3"}, "[13]": {"biological_target": "Histone deacetylase 7 (Homo sapiens) (UniProt Q8WUI4)", "sequence (Q8WUI4 whole entry, the tested form may be a part)": "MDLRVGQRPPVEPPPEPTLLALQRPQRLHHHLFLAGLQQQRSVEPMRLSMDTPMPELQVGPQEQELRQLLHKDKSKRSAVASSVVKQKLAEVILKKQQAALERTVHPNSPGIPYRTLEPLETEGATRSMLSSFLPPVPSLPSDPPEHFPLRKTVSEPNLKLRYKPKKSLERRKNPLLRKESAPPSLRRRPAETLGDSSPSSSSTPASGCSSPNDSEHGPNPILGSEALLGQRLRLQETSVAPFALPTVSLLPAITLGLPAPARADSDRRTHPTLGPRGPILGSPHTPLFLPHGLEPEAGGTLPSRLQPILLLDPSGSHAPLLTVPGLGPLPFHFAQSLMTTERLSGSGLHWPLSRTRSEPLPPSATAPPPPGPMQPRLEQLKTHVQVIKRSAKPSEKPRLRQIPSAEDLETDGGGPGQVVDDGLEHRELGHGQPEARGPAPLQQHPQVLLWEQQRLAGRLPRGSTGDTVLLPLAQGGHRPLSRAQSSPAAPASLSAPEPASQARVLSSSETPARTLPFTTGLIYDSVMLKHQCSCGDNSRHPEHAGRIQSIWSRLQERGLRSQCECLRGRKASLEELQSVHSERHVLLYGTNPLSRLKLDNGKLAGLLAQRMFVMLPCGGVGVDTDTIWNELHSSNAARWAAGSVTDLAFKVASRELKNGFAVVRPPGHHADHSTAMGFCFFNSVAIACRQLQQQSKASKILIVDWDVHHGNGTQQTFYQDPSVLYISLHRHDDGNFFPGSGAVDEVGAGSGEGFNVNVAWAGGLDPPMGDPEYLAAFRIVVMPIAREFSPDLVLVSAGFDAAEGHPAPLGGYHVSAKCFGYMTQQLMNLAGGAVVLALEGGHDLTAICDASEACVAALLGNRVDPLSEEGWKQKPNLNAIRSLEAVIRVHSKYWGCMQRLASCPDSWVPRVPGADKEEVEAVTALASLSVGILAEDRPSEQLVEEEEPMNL", "experiment": "Inhibition of human recombinant N-terminal GST-tagged HDAC7 (518 to 991 residues) expressed in insect cells at 10 uM preincubated with enzyme followed by […] addition measured after 2 hrs by fluorescence assay relative to control", "in_short": "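HDAC enzyme in Tris-HCl pH 8.0 buffer with NaCl, KCl and MgCl2 was pre-incubated with compound from DMSO. Substrate was then added and the reaction ran 2 h at 30 °C. It was stopped with developer containing trichostatin A, and fluorescence (Ex/Em 360/460 nm) was read at plateau. Single test concentration 10 µM.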"}, "[14]": {"biological_target": "Tyrosine-protein kinase JAK2 (Homo sapiens, UniProt O60674)", "sequence (O60674 whole entry, the tested form may be a part)": "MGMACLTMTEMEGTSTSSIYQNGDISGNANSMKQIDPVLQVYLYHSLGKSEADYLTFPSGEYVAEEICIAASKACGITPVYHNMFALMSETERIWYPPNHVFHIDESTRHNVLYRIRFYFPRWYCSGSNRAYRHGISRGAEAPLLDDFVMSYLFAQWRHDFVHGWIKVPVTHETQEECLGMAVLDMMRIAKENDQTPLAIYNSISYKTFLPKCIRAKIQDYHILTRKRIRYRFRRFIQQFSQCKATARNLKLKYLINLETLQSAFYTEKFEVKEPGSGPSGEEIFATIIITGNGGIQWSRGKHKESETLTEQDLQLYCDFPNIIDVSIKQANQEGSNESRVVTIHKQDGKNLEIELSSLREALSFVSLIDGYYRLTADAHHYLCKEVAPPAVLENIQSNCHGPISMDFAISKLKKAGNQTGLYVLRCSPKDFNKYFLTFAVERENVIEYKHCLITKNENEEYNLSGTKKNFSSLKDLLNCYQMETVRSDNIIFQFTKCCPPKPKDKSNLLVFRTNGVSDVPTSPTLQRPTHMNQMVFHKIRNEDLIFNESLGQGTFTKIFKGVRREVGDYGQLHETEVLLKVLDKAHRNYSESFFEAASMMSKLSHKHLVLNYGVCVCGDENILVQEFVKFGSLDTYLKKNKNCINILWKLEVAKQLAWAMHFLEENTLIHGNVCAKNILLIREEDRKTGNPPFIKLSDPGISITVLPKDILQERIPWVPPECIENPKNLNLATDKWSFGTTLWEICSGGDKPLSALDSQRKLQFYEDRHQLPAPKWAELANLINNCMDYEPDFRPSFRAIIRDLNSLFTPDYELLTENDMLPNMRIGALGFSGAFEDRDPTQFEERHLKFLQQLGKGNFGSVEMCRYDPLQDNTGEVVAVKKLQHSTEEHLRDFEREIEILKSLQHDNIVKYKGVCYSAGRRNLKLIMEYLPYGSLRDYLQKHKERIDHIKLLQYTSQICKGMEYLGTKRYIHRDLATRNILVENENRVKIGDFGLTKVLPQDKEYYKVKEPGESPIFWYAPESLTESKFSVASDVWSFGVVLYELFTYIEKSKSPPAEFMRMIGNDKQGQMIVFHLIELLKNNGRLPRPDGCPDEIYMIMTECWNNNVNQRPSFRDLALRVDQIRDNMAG", "experiment": "Inhibition of human JAK2 JH1 catalytic domain (A829 to G1132 residues) expressed in mammalian expression system assessed as residual activity at 100 nM by KINOMEScan assay relative to control", "in_short": "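DiscoveRx KINOMEscan competition binding against ATP sites in a 97-kinase panel, with compound at 100 nM. Binding reported as % of control.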"}, "[15]": {"test_system": "Mast/stem cell growth factor receptor Kit (Homo sapiens), P10721 [V559D,T670I]", "experiment": "Inhibition of human KIT (Y545 to D952 residues) V559D/T670I double mutant expressed in bacterial expression system assessed as residual activity at 100 nM by KINOMEScan assay relative to control", "in_short": "as §2"}, "[16]": {"experiment": "Antiproliferative activity against human KHYG cells after 48 hrs by CellTiter-Glo assay", "type": "functional, cell-based"}, "Histone deacetylase 11": {"biological_target": "Histone deacetylase 11 (Homo sapiens, UniProt Q96DB2)", "sequence (Q96DB2 whole entry, the tested form may be a part)": "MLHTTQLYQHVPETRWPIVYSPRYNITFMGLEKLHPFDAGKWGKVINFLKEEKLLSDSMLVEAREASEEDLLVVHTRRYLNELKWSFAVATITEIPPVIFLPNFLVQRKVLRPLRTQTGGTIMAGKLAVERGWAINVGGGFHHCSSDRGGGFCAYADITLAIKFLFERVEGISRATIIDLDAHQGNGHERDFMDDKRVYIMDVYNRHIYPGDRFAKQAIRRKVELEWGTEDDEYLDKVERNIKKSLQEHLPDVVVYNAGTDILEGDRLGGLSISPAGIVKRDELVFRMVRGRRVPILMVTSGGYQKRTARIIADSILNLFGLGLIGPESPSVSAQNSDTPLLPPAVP", "experiment": "Inhibition of human recombinant N-terminal His-tagged HDAC11 (1 to 347 residues) expressed in baculovirus infected insect cells preincubated with enzyme followed by fluorogenic Arg-His-Lys-Lys(Ac)-AMC substrate addition measured after 2 hrs by fluorescence assay relative to control"}, "[17]": {"biological_target": "Phosphatidylinositol 4,5-bisphosphate 3-kinase catalytic subunit gamma isoform (Homo sapiens, UniProt P48736)", "experiment": "Inhibition of human PI3Kgamma (S144 to A1102 residues) expressed in mammalian expression system assessed as residual activity at 100 nM by KINOMEScan assay relative to control", "in_short": "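DiscoveRx competition-binding panel of 97 kinases, measuring binding to the kinase ATP site rather than catalytic turnover. The test compound was run at a single 100 nM concentration. Results are given as % of control binding.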"}, "[18]": {"biological_target": "Mast/stem cell growth factor receptor Kit (Homo sapiens, UniProt P10721, T670I/V559D)", "experiment": "Inhibition of human KIT (Y545 to D952 residues) V559D/T670I double mutant expressed in bacterial expression system by KINOMEScan assay"}}, "data": [{"compound": "O=C(CCCCCCOc1ccc2cc1COC/C=C/COCc1cccc(c1)-c1ccnc(n1)N2)NO", "values": [{"measurement": "IC50", "setting": "[1]", "result": "10 to 1000", "unit": "nM"}, {"measurement": "IC50", "setting": "[2]", "result": 1080, "unit": "nM"}, {"measurement": "IC50", "setting": "[3]", "result": 9570, "unit": "nM"}, {"measurement": "IC50", "setting": "cells", "result": 940, "unit": "nM"}, {"measurement": "IC50", "setting": "[4]", "result": 2230, "unit": "nM"}, {"measurement": "inhibition", "setting": "[5]", "result": 56, "unit": "%"}, {"measurement": "inhibition", "setting": "[6]", "result": 8.7, "unit": "%"}, {"measurement": "IC50", "setting": "[7]", "result": 4000, "unit": "nM"}, {"measurement": "Activity", "setting": "[8]", "result": 21, "unit": "%"}, {"measurement": "Activity", "setting": "MOLM-14 [9]", "result": 1.3, "unit": "%"}, {"measurement": "IC50", "setting": "[10]", "result": "1000 to 10000", "unit": "nM"}, {"measurement": "inhibition", "setting": "[11]", "result": 8.6, "unit": "%"}, {"measurement": "Activity", "setting": "MOLM-14 [12]", "result": 81.7, "unit": "%"}, {"measurement": "inhibition", "setting": "[13]", "result": 1.3, "unit": "%"}, {"measurement": "Activity", "setting": "[14]", "result": 0, "unit": "%"}, {"measurement": "Activity", "setting": "[15]", "result": 31, "unit": "%"}, {"measurement": "IC50", "setting": "[16]", "result": 1090, "unit": "nM"}, {"measurement": "IC50", "setting": "Histone deacetylase 11", "result": 930, "unit": "nM"}, {"measurement": "Activity", "setting": "[17]", "result": 5.7, "unit": "%"}, {"measurement": "IC50", "setting": "[18]", "result": "1000 to 10000", "unit": "nM"}]}]}
